Data on one compound can be found in ChEMBL document CHEMBL1121475, “Inhibitors of indoleethylamine N-methyltransferase. Derivatives of 3-methyl-2-thiazolidinimine. In vitro, in vivo, and metabolic studies” (J Med Chem, 1980).

Data set [1] has as its system Oryctolagus cuniculus. In words: Percent of 3-Methyl-thiazolidin-2-ylideneamine as administered dose was reported in rabbit 1. Type of data set: ADME, organism-based. To be noted: in vivo.
The subject of data set [2] is Oryctolagus cuniculus. Nature of the data set: Percent of 3-Methyl-thiazolidin-2-ylideneamine as administered dose was reported in rabbit 3 by Gas-liquid chromatographic analysis. Type of data set: ADME, organism-based. To be noted: in vivo. The procedure, abridged: (§1)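 Rabbits 3 (single 100 mg/kg) and 4 (two 100 mg/kg doses 2 h apart) were gavaged with [14C]-labelled parent amide (204.6 dpm/μg). They were not killed; urine was collected 0-24 h. The metabolite was quantified by GLC of trimethylsilylated extracts against an internal-standard peak-height-ratio curve. Results are given as % of urinary radioactivity or % of administered dose, mean of two determinations.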

Data set [3] relates to Oryctolagus cuniculus. Nature of the data set: 100 mg/kg of [14C]- radiolabeled compound was intravenously (gavage) injected in rabbit3, and radioactivity content in feces was estimated at total hours. Type of data set: ADME, organism-based. The conditions noted are these: rabbit, in vivo, po, in the assay text read “orally (gavage) administered” for “intravenously (gavage) injected”. The method in brief:
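Rabbit given 100 mg/kg [14C]-labelled drug by gavage, 204.6 dpm/μg, in water/0.1 N HCl at 6.66 mg/mL. Rabbit 1 was killed at 2 h and liver, lung, kidney and blood taken; tissue values are μg equivalents/g and tissue:plasma ratio. Rabbit 3 was kept for urine (0-24, 24-48, 48-72 h) and feces (0-48 h), expressed as % of dose.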

For data set [4], the system named is Oryctolagus cuniculus. In words: 200 mg/kg of [14C]- radiolabeled compound was intravenously (gavage) injected in rabbit4, and radioactivity content in feces was estimated at 0-48 hr. The format is ADME, organism-based. The conditions noted are these: rabbit, in vivo, po, in the assay text read “orally (gavage) administered” for “intravenously (gavage) injected”. The method in brief:
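Rabbit given two 100 mg/kg gavage doses of [14C]-labelled drug, 2 h apart, 204.6 dpm/μg, 6.66 mg/mL in water/0.1 N HCl. Rabbit 2 was killed 2 h after the last dose and liver, lung, kidney and plasma taken (μg equivalents/g; tissue:plasma ratio). Rabbit 4 gave urine over 0-4, 0-24, 24-48 and 48-72 h and feces over 0-48 h, as % of dose.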

The subject of data set [5] is Oryctolagus cuniculus. In words: Radioactivity measurements were performed following oral administration of the 100 mg/kg in rabbit 5 after 2 hr in plasma. Type of data set: ADME, organism-based. Set-up: dose 100 mg/kg, route oral. To be noted: in vivo. The method in brief:
(§2)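 Male rabbits (900-1060 g) received [14C]-labelled parent amide, 100 mg/kg (251.7 dpm/μg, pH about 4.5), by gavage. At 2 or 6 h they were killed by air injection into the ear vein. Blood was drawn by cardiac puncture; brain and lung were homogenized in water (1 g = 10 mL). Radioactivity is expressed as μg equivalents of parent per g or mL.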

In data set [6] the test system is Oryctolagus cuniculus. In words: Radioactivity measurements were performed following oral administration of the 100 mg/kg in rabbit 5 after 2 hr lung. The format is ADME, organism-based. Set-up: dose 100 mg/kg, route oral. The conditions noted are these: in vivo. The method in brief:
as §2

The subject of data set [7] is Oryctolagus cuniculus. Nature of the data set: Radioactivity measurements were performed following oral administration of the 100 mg/kg in rabbit 6 after 2 hr in plasma. The conditions noted are these: in vivo. Set-up: dose 100 mg/kg, route oral. Type of data set: ADME, organism-based. The method in brief: as §2
In data set [8] the test system is Oryctolagus cuniculus. In words: Percent of 3-Methyl-thiazolidin-2-ylideneamine as administered dose was reported in rabbit 4 by Gas-liquid chromatographic analysis. To be noted: in vivo. Type of data set: ADME, organism-based. The procedure, abridged: as §1
The test system of data set [9] is Oryctolagus cuniculus. Nature of the data set: Percent of 3-Methyl-thiazolidin-2-ylideneamine as administered dose was reported in rabbit 2. The conditions noted are these: in vivo. The format is ADME, organism-based.
The subject of data set [10] is Oryctolagus cuniculus. Nature of the data set: Evaluation of formation of 3-Methyl-thiazolidin-2-ylideneamine from the radiolabeled compound, orally administered, from rabbit 4 urine was analyzed at 0-2 hr by Gas-liquid chromatographic analysis. Type of data set: ADME, organism-based. The conditions noted are these: in vivo, po, in the assay text read “0-24 hr” for “0-2 hr”. The method in brief:
as §1

The test system of data set [11] is Oryctolagus cuniculus. In words: Evaluation of formation of 3-Methyl-thiazolidin-2-ylideneamine from the radiolabeled compound, orally administered, from rabbit 1,2 lung was analyzed by Gas-liquid chromatographic analysis. The format is ADME, organism-based. The conditions noted are these: in vivo, po. The procedure, abridged:
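Rabbit 1 was given [14C]-labelled parent amide, 100 mg/kg (204.6 dpm/μg), orally by gavage and killed 2 h later. Urine (0-2 h), blood, liver, lung and kidney were collected. Samples were extracted, trimethylsilylated with BSA/pyridine at 70 °C for 12-16 h, and run by GLC on 3% OV-210 at 95 °C against the internal standard 3-ethyl-2-thiazolidinimine. Output is % of radioactivity present as the metabolite, mean of two determinations.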

Data set [12] relates to Oryctolagus cuniculus. In words: Evaluation of formation of 3-Methyl-thiazolidin-2-ylideneamine from the radiolabeled compound, orally administered, from rabbit 2,4 kidney was analyzed by Gas-liquid chromatographic analysis. The format is ADME, organism-based. To be noted: in vivo, po. The method in brief:
(§3)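 Rabbit 2 was gavaged twice with [14C]-labelled parent amide, 100 mg/kg each dose (204.6 dpm/μg), 2 h apart, and killed 2 h after the second dose. Urine (0-4 h), blood, liver, lung and kidney were taken. The metabolite was measured by GLC of trimethylsilyl derivatives (3% OV-210, 95 °C, internal standard 3-ethyl-2-thiazolidinimine). Values are % of radioactivity as metabolite, mean of two determinations.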

Data set [13] has as its system Oryctolagus cuniculus. Nature of the data set: Evaluation of formation of 3-Methyl-thiazolidin-2-ylideneamine from the radiolabeled compound, orally administered, from rabbit 3 urine was analyzed at 0-2 hr by Gas-liquid chromatographic analysis. The conditions noted are these: in vivo, po, in the assay text read “0-24 hr” for “0-2 hr”. Type of data set: ADME, organism-based. The method in brief:
as §1

Data set [14] has as its target Indolethylamine N-methyltransferase (Homo sapiens) (UniProt O95050). Nature of the data set: In vitro evaluation of Indoleethylamine-N-methyltransferase in human lung preparations for ability to inhibit conversion of N-methyltryptamine (NMT) to N,N-dimethyltryptamine (DMT) at dose 25 ug/mL. The format is tissue-based. The method in brief: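 Human lung INMT was taken from the 50000g supernatant, cut with 40-60% ammonium sulfate, dialysed and purified on Sephadex G-150. The reaction contained 0.007 M N-methyltryptamine stock, S-[methyl-14C]adenosylmethionine and potassium phosphate, pH 7.9, in 0.105 mL, run 90 min at 37 °C. It was stopped with borate at pH 10. [14C]DMT was extracted into isoamyl alcohol and counted by scintillation.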

A short description of data set [15]: Dose that causes approximately 50% lethality in mice, when given intraperitoneally; Value ranges from 1000-1500. Type of data set: ADME, organism-based. The conditions noted are these: mouse, in vivo, ip.
Data set [16] has as its system Oryctolagus cuniculus. Nature of the data set: Evaluation of formation of 3-Methyl-thiazolidin-2-ylideneamine from the radiolabeled compound, orally administered, from rabbit 2 urine was analyzed at 0-2 hr by Gas-liquid chromatographic analysis. The format is ADME, organism-based. To be noted: in vivo, po, in the assay text read “0-4 hr” for “0-2 hr”. The method in brief: as §3

The test system of data set [17] is Indolethylamine N-methyltransferase (Oryctolagus cuniculus). In words: In vivo evaluation of specific activity against rabbit lung Indoleethylamine-N-methyltransferase at oral dose of 25 mg/kg.
Data set [18] relates to Oryctolagus cuniculus. Nature of the data set: 100 mg/kg of [14C]- radiolabeled compound was orally (gavage) administered in rabbit 1, and radioactivity content in lung was estimated. The conditions noted are these: in vivo, po.
In data set [19] the test system is Oryctolagus cuniculus. Nature of the data set: 200 mg/kg of [14C]- radiolabeled compound was orally administered in rabbit2, and radioactivity content in urine was estimated at 0-4 hr. To be noted: rabbit, in vivo, po.
For data set [20], the system named is Oryctolagus cuniculus. In words: 100 mg/kg of [14C]- radiolabeled compound was orally administered in rabbit3, and radioactivity content in urine was estimated at 0-24 hr. The conditions noted are these: rabbit, in vivo, po.
Data set [21] deals with Oryctolagus cuniculus. Nature of the data set: 200 mg/kg of [14C]- radiolabeled compound was orally administered in rabbit4, and radioactivity content in urine was estimated at 24-48 h. To be noted: rabbit, in vivo, po.
Data set [22] deals with Oryctolagus cuniculus. In words: Evaluation of formation of 3-Methyl-thiazolidin-2-ylideneamine from the radiolabeled compound, orally administered, from rabbit 1 urine was analyzed at 0-2 hr by Gas-liquid chromatographic analysis. To be noted: in vivo, po.

Indolethylamine N-methyltransferase (Homo sapiens), sequence (O95050 whole entry): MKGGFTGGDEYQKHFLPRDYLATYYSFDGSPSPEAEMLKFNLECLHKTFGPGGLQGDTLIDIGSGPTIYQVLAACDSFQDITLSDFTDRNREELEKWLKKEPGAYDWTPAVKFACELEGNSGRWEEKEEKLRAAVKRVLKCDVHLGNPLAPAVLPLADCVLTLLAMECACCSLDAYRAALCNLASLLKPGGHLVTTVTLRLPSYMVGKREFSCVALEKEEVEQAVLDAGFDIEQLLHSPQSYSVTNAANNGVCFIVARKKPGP

In the case of `CN1CCS/C1=N\C(=O)CCC(=O)/N=C1/SCCN1C`, the Administered dose with Oryctolagus cuniculus [1] was 27.9%; in the data set on Oryctolagus cuniculus [2] it was 41.2%; with Oryctolagus cuniculus [3], 90.7%; with Oryctolagus cuniculus [4] it was 6%; in the data set on Oryctolagus cuniculus [8] it was 41.3%; with Oryctolagus cuniculus [9], 10.8%. The values for the Administered dose in the data set on Oryctolagus cuniculus [19], in the data set with Oryctolagus cuniculus [20] and in the data set with Oryctolagus cuniculus [21] were 24%, 85.9% and 0.8%, respectively. The Radioactivity level in the data set with Oryctolagus cuniculus [5] is 14.2 µg/mL; with Oryctolagus cuniculus [6], 36.4 µg/g; with Oryctolagus cuniculus [7] it was 21.1 µg/mL. Moreover, the Radioactivity was 48.7% with Oryctolagus cuniculus [10]; 92.9% in the data set on Oryctolagus cuniculus [11]; 65.3% with Oryctolagus cuniculus [12]; 51.3% with Oryctolagus cuniculus [13]; 44.7% in the data set with Oryctolagus cuniculus [16]. In [14], this compound returned an inhibition of 12%. This compound also registered an LD50 in [15] of 1000 mg/kg. In data set [17], the Specific activity was 14100 dpm. Further, the Radioactivity concentration with Oryctolagus cuniculus [18] was 36.3 µg/g. In addition, in the data set with Oryctolagus cuniculus [22], the Percent of urinary radioactivity was determined as 57.2%.
